# Only some compounds are listed: those with a hit (about 3.5% of all), similar ones and a draw of the others.
# pPAFAH FP inh – inhibitors of human plasma PAF acetylhydrolase (pPAFAH); Q13093; recombinant pPAFAH, FP-rhodamine probe fluorescence polarization; inhibition, % at 3.39 µM; 330,000 tested, 1.5% active; AID 463082;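 active = inhibition above the mean inhibition across the screen plus 3 SD, cut at about 25% in these data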;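 also: inhibitors block binding of the rhodamine activity-based probe so polarization drops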
# Target sequence (Q13093 whole entry, looked up): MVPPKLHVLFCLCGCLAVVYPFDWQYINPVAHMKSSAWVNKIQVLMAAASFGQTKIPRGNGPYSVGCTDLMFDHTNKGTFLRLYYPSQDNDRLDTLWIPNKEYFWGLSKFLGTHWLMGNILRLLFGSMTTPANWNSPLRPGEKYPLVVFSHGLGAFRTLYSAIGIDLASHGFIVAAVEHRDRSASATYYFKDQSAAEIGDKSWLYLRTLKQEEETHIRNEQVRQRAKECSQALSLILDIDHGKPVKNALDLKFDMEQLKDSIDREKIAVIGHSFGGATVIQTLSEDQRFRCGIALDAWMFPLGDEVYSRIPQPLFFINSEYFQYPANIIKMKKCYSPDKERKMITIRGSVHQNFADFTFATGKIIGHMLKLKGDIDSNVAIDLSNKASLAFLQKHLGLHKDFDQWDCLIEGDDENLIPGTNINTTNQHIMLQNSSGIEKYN
# PREPL inh – inhibits the human prolyl oligopeptidase-like enzyme. recombinant PREPL, fluorescence polarization activity-based probe. inhibition, % at 5.96 µM. 320,000 tested, 0.68% active; in the data active = inhibition above about 43%
# PAFAH1B2 FP inh – inhibitors of human PAFAH1B2. P68402. recombinant PAFAH1B2, FP-rhodamine activity probe, fluorescence polarization. inhibition, % at 3.39 µM. 340,000 tested, 1.2% active;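 active = inhibition above the mean of all tested compounds plus 3 SD, cut at about 24% in these data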
# Apaf-1 inh – blocks human Apaf-1 apoptosome activity. reconstituted apoptosome caspase-3 activity, DEVD-Rh110 fluorescence. inhibition, % at 20 µM. 330,000 tested, 0.71% active; active = inhibition of at least 40% at 20 µM
#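 Assay system – apoptosome proteins · Medium – Hepes buffer, pH 7.5 · Also added – cytochrome c with DEVD-Rh110 · Timing – 30 min compound preincubation, 50 min activation, room temperature · Detection – Rh110 fluorescence, excitation 480 nm, emission 540 nm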
# PAFAH1B3 FP inh – inhibitors of human PAFAH1B3; Q15102; inhibition, % at 3.39 µM; recombinant PAFAH1B3, FP-rhodamine probe, fluorescence polarization; 340,000 tested, 0.28% active;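 active = inhibition above the screen-wide average of all tested compounds plus 3 SD, cut at about 25% in these data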
# PAFAH2 FP inh – PAFAH2 (human) inhibition; Q99487; recombinant PAFAH2, FP-rhodamine activity probe, fluorescence polarization; inhibition, % at 3.39 µM; 340,000 tested, 0.99% active;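 active = inhibition above the mean over all tested compounds plus 3 SD, cut at about 30% in these data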;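 also: inhibitors block probe labeling of enzyme so polarization drops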
# Hits are given with their value; n = inactive; x = no result shown.
SMILES,pPAFAH FP inh,PREPL inh,PAFAH1B2 FP inh,Apaf-1 inh,PAFAH1B3 FP inh,PAFAH2 FP inh
CC(C)(C)c1ccc(C(CC(=O)O)NC(=O)Cc2ccc(F)cc2)cc1 (centres undefined),n,n,x,n,x,x
CCOC(=O)C1=C(C)NC(=O)NC1c1ccc(N(C)C)cc1 (centres undefined),x,x,n,n,n,n
N=C1/C(=C/c2cccn2-c2ccc([N+](=O)[O-])cc2)C(=O)N=C2SC=CN12,n,n,n,n,n,n
O=C(CN(c1cccc(Br)c1)S(=O)(=O)c1ccccc1)N/N=C/c1cc([N+](=O)[O-])ccc1O,25,n,x,n,x,x
C[C@H](CO)N1C[C@H](C)[C@@H](CN(C)C(=O)Nc2ccc(C(F)(F)F)cc2)Oc2c(NC(=O)Nc3ccc(C(F)(F)F)cc3)cccc2C1=O,n,n,50.5,n,n,n
O=C(c1cccc(S(=O)(=O)Nc2ccc(F)cc2)c1)N1CCOCC1,28.7,n,n,n,n,n
COc1ccc(/C=C/C(=O)Nc2cccc(N3CCOCC3)c2)cc1OC,n,n,n,n,n,n
Cc1nc2nc[nH]n2c(=O)c1NC(=O)c1c(-c2ccccc2Cl)noc1C,n,n,n,n,n,n
C[C@@H]1CN([C@@H](C)CO)C(=O)c2cc(NS(=O)(=O)c3cccs3)ccc2O[C@H]1CN(C)Cc1ccc(C(F)(F)F)cc1,27.3,n,n,n,n,n
CCCCCCCCCNC(=O)[C@H](NC(=O)COc1ccccc1)[C@@H]1NC(C(=O)OC)C(C)(C)S1 (some centres undefined),n,n,n,n,n,n
Cc1cc(S(=O)(=O)NCC2CCCO2)c(C)cc1Br (centres undefined),n,n,n,n,n,n
CNc1ccc(Br)cc(C(=O)/C=C/c2ccc(OC)cc2OC)c1=O,24.7,n,n,n,n,n
Oc1c(Br)cc(Br)cc1/C=N/NC(=S)N[C@H]1CC2C=CC1C2 (some centres undefined),46,n,n,n,n,57
COc1ccc2oc(C(=O)N(C)CCOc3ccc(Cl)cc3)c(C)c2c1,n,n,n,n,n,n
CC1(c2ccc(Cl)cc2)NC(=S)N2C1NC(=S)N2c1ccccc1 (centres undefined),n,n,35,n,n,n
CCN(CC(=O)Nc1ccccc1OC)C(=O)CCOc1ccc(C(C)(C)C)cc1,n,n,29.9,n,n,n
CCOc1cc(NS(=O)(=O)c2ccccc2)c(OCC)cc1NC(=O)c1ccco1,31.1,n,n,n,n,n
COCCCn1c(SCC(=O)Nc2sc3c(c2C#N)CCCC3)nnc1-c1ccncc1,25.7,n,n,n,n,n
Cc1ccc(C(=O)OC2OC(=O)C(Cl)=C2N2CCOCC2)cc1 (centres undefined),n,43,n,n,n,n
O=C(O)c1cccc(COc2ccc3c(c2)CCC3)c1,n,n,48.0,n,n,n
Cc1c(Nc2nc3ccccc3n3cnnc23)cccc1[N+](=O)[O-],n,n,n,n,n,n
COc1ccccc1-c1nnc(SC/C(O)=C(\C#N)c2nc3ccccc3[nH]2)n1C1CCCCC1,n,n,n,n,n,n
O=C(CSc1ccc(F)cc1)Nc1ccccc1N1CCOCC1,n,n,25.6,n,n,n
COc1cc(/C=N/NC(=O)c2cccc([N+](=O)[O-])c2)cc(OC)c1O,n,n,n,n,n,n
Cc1ccc(SCC(=O)NCCC2=CCCCC2)cc1,n,n,50.3,n,n,n
SMILES,pPAFAH FP inh,PREPL inh,PAFAH1B2 FP inh,Apaf-1 inh,PAFAH1B3 FP inh,PAFAH2 FP inh
CC(C)(C)[C@@H]1C=C(C(=O)N2CCN(Cc3ccc4c(c3)OCO4)CC2)O[C@H](OCc2ccc(CO)cc2)C1,n,n,n,n,n,n
Oc1ccc(C[C@H]2CNCCN2CCc2cccc(F)c2)cc1,n,n,n,n,n,n
O=C(O)/C=C/C(=O)Nc1ccccc1SC(F)(F)C(F)(F)C(F)(F)F,n,n,n,n,n,n
Nc1cccc2c(O)cc(S(=O)(=O)O)cc12,x,x,70.5,x,76.9,66.5
O=C(NN=Cc1ccc(F)cc1)c1ccccc1NS(=O)(=O)c1cccs1,n,n,n,n,n,n
N#C/C(=C(/O)CCl)c1nc2ccccc2[nH]1,n,50,n,n,n,n
N#C/C(N=Nc1ccccc1O)=N\Nc1ccccc1O,n,n,36.2,n,49.7,41.2
COc1cccc(C2CC(c3ccccc3)Nc3nc(N)nn32)c1 (centres undefined),n,n,n,n,n,n
